Results taken from ChEMBL document CHEMBL1140231, “Design, synthesis, and evaluation of tricyclic, conformationally constrained small-molecule mimetics of second mitochondria-derived activator of caspases” (J Med Chem, 2008).
Active and inactive are the calls of the source. The rule behind the calls is not given here.

How the values were obtained:
MDA-MB-231 [1] = assay: Induction of cell death in human MDA-MB-231 cells after 48 hrs by trypan blue assay; format: functional, cell-based
Outline: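 MDA-MB-231 breast cancer cells exposed to a range of compound concentrations for 48 hours; viability scored by trypan blue exclusion; percent dead cells reported.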

MDA-MB-231 [2] = assay: Induction of degradation of cIAP1 in human MDA-MB-231 cells after 24 hrs by Western blot analysis; format: functional, cell-based
Outline: (§1)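 MDA-MB-231 breast cancer cells exposed to a range of concentrations for 24 hours; lysate proteins probed by Western blot with specific antibodies against cIAP-1, caspase-8, and pro- and cleaved PARP.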

MDA-MB-231 [3] = assay: Induction of cell death in human MDA-MB-231 cells at 1 uM after 48 hrs by trypan blue assay; format: functional
Outline: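 MDA-MB-231 breast cancer cells exposed to compound for 48 hours. Viability scored by trypan blue exclusion. Read-out is percentage of cells dead.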

MDA-MB-231 [4] = assay: Growth inhibition of human MDA-MB-231 cells after 4 days by WST8 assay; settings: MDA-MB-231, 96 h
MDA-MB-231 [5] = assay: Induction of caspase 8 processing in human MDA-MB-231 cells within 24 hrs by Western blot analysis; format: functional, cell-based; outline: as §1
MDA-MB-231 [6] = assay: Induction of degradation of cIAP1 in human MDA-MB-231 cells upto 100 nM after 24 hrs by Western blot analysis; format: functional, cell-based; outline: as §1
MDA-MB-231 [7] = assay: Induction of poly(ADP-ribose) polymerase cleavage in human MDA-MB-231 cells within 24 hrs by Western blot analysis; format: functional, cell-based; outline: as §1

SMILES | Activity (MDA-MB-231 [1]) | Activity (MDA-MB-231 [2]) | Activity (MDA-MB-231 [3]) [%] | IC50 (MDA-MB-231 [4]) [nM] | Activity (MDA-MB-231 [5]) | Activity (MDA-MB-231 [6]) | Activity (MDA-MB-231 [7])
CN[C@@H](C)C(=O)N[C@H]1Cc2ccccc2[C@H]2CC[C@@H](C(=O)NC(c3ccccc3)c3ccccc3)N2C1=O | Dose-dependent effect | Active | – | – | – | – | –
CN[C@@H](C)C(=O)N[C@H]1Cc2ccccc2[C@H]2CCC[C@@H](C(=O)NC(c3ccccc3)c3ccccc3)N2C1=O | Dose-dependent effect | Active | <20 | 1370 | – | – | –
CN[C@@H](C)C(=O)N[C@H]1Cc2ccccc2[C@H]2CC[C@@H](C(=O)N[C@@H]3CCCc4ccccc43)N2C1=O | Dose-dependent effect | Active | 75 | – | Dose-dependent effect | Active | Dose-dependent effect
